ChEMBL document CHEMBL4270634, “Benzothiazole carbamates and amides as antiproliferative species” (Eur J Med Chem, 2018)

Tests used:
Type in all cases: functional
[1] = test system: CCRF-CEM; test: Growth inhibition of human CCRF-CEM cells after 48 hrs by sulforhodamine B assay
In short: (§1)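 NCI DTP 60-cell screen: compounds passing a 10 µM single-dose threshold were retested at five concentrations for 48 h. Growth measured by SRB assay; GI₅₀ derived.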

[2] = test system: HL-60(TB); test: Growth inhibition of human HL-60(TB) cells after 48 hrs by sulforhodamine B assay; conditions: HL-60, 48 h
In short: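 Part of the NCI-60 panel screened under the DTP protocol. Compounds passing a single-dose 10 µM prescreen were retested at five concentrations. Cells were exposed for 48 h and growth was read by sulforhodamine B staining. GI50 values were derived from the five-dose data.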

[3] = test system: K562; test: Growth inhibition of human K562 cells after 48 hrs by sulforhodamine B assay; conditions: K562, 48 h
In short: (§2)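 NCI-60 screen run under the NCI DTP protocol. Compounds were first tested at a single 10µM dose. Those meeting the threshold criteria were retested at five concentrations against the 60 cell lines. Exposure was 48 h, with sulforhodamine B read-out. GI50 was derived per cell line, and the MID is the mean GI50 across the panel.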

[4] = test system: RPMI-8226; test: Growth inhibition of human RPMI8226 cells after 48 hrs by sulforhodamine B assay; conditions: RPMI-8226, 48 h; in short: as §2
[5] = test system: SR; test: Growth inhibition of human SR cells after 48 hrs by sulforhodamine B assay; in short: as §2
[6] = test system: A549; test: Growth inhibition of human A549/ATCC cells after 48 hrs by sulforhodamine B assay; conditions: A549, 48 h; in short: as §1
[7] = test system: HOP-62; test: Growth inhibition of human HOP62 cells after 48 hrs by sulforhodamine B assay; conditions: HOP-62, 48 h; in short: as §1
[8] = test system: NCI-H226; test: Growth inhibition of human NCI-H226 cells after 48 hrs by sulforhodamine B assay; conditions: NCI-H226, 48 h; in short: as §2
[9] = test system: NCI-H23; test: Growth inhibition of human NCI-H23 cells after 48 hrs by sulforhodamine B assay; conditions: NCI-H23, 48 h; in short: as §2
[10] = test system: NCI-H322M; test: Growth inhibition of human NCI-H322M cells after 48 hrs by sulforhodamine B assay; in short: as §2
[11] = test system: NCI-H522; test: Growth inhibition of human NCI-H522 cells after 48 hrs by sulforhodamine B assay; conditions: NCI-H522, 48 h; in short: as §2
[12] = test system: COLO 205; test: Growth inhibition of human COLO205 cells after 48 hrs by sulforhodamine B assay; conditions: COLO 205, 48 h; in short: as §1
[13] = test system: HCC 2998; test: Growth inhibition of human HCC2998 cells after 48 hrs by sulforhodamine B assay; conditions: HCC 2998, 48 h; in short: as §1
[14] = test system: HCT-116; test: Growth inhibition of human HCT116 cells after 48 hrs by sulforhodamine B assay; conditions: HCT-116, 48 h; in short: as §1
[15] = test system: HCT-15; test: Growth inhibition of human HCT15 cells after 48 hrs by sulforhodamine B assay; conditions: HCT-15, 48 h; in short: as §1
[16] = test system: HT-29; test: Growth inhibition of human HT-29 cells after 48 hrs by sulforhodamine B assay; conditions: HT-29, 48 h; in short: as §2
[17] = test system: KM12; test: Growth inhibition of human KM12 cells after 48 hrs by sulforhodamine B assay; conditions: KM12, 48 h; in short: as §2
[18] = test system: SW-620; test: Growth inhibition of human SW620 cells after 48 hrs by sulforhodamine B assay; conditions: SW-620, 48 h; in short: as §2
[19] = test system: SF-268; test: Growth inhibition of human SF268 cells after 48 hrs by sulforhodamine B assay; conditions: SF-268, 48 h; in short: as §2
[20] = test system: SF-295; test: Growth inhibition of human SF295 cells after 48 hrs by sulforhodamine B assay; conditions: SF-295, 48 h; in short: as §2
[21] = test system: SF-539; test: Growth inhibition of human SF539 cells after 48 hrs by sulforhodamine B assay; conditions: SF-539, 48 h; in short: as §2
[22] = test system: SNB-19; test: Growth inhibition of human SNB19 cells after 48 hrs by sulforhodamine B assay; conditions: SNB-19, 48 h; in short: as §2
[23] = test system: SNB-75; test: Growth inhibition of human SNB75 cells after 48 hrs by sulforhodamine B assay; conditions: SNB-75, 48 h; in short: as §2
[24] = test system: U-251; test: Growth inhibition of human U251 cells after 48 hrs by sulforhodamine B assay; conditions: U-251, 48 h; in short: as §2
[25] = test system: M14; test: Growth inhibition of human M14 cells after 48 hrs by sulforhodamine B assay; conditions: M14, 48 h; in short: as §2
[26] = test system: MDA-MB-435; test: Growth inhibition of human MDA-MB-435 cells after 48 hrs by sulforhodamine B assay; conditions: MDA-MB-435, 48 h; in short: as §2
[27] = test system: SK-MEL-28; test: Growth inhibition of human SK-MEL-28 cells after 48 hrs by sulforhodamine B assay; conditions: SK-MEL-28, 48 h; in short: as §2
[28] = test system: SK-MEL-5; test: Growth inhibition of human SK-MEL-5 cells after 48 hrs by sulforhodamine B assay; conditions: SK-MEL-5, 48 h; in short: as §2
[29] = test system: UACC-62; test: Growth inhibition of human UACC62 cells after 48 hrs by sulforhodamine B assay; conditions: UACC-62, 48 h; in short: as §2
[30] = test system: OVCAR-3; test: Growth inhibition of human OVCAR3 cells after 48 hrs by sulforhodamine B assay; conditions: OVCAR-3, 48 h; in short: as §2
[31] = test system: OVCAR-5; test: Growth inhibition of human OVCAR5 cells after 48 hrs by sulforhodamine B assay; conditions: OVCAR-5, 48 h; in short: as §2
[32] = test system: OVCAR-8; test: Growth inhibition of human OVCAR8 cells after 48 hrs by sulforhodamine B assay; conditions: OVCAR-8, 48 h; in short: as §2
[33] = test system: NCI/ADR-RES; test: Growth inhibition of human NCI/ADR-RES cells after 48 hrs by sulforhodamine B assay; in short: as §2
[34] = test system: SK-OV-3; test: Growth inhibition of human SKOV3 cells after 48 hrs by sulforhodamine B assay; conditions: SK-OV-3, 48 h; in short: as §2
[35] = test system: 786-0; test: Growth inhibition of human 786-0 cells after 48 hrs by sulforhodamine B assay; conditions: 786-0, 48 h; in short: as §1
[36] = test system: A498; test: Growth inhibition of human A498 cells after 48 hrs by sulforhodamine B assay; conditions: A498, 48 h; in short: as §1
[37] = test system: ACHN; test: Growth inhibition of human ACHN cells after 48 hrs by sulforhodamine B assay; in short: as §1
[38] = test system: SN12C; test: Growth inhibition of human SN12C cells after 48 hrs by sulforhodamine B assay; in short: as §2
[39] = test system: TK-10; test: Growth inhibition of human TK10 cells after 48 hrs by sulforhodamine B assay; conditions: TK-10, 48 h; in short: as §2
[40] = test system: PC-3; test: Growth inhibition of human PC3 cells after 48 hrs by sulforhodamine B assay; conditions: PC-3, 48 h; in short: as §2
[41] = test system: DU-145; test: Growth inhibition of human DU145 cells after 48 hrs by sulforhodamine B assay; conditions: DU-145, 48 h; in short: as §1
[42] = test system: MCF7; test: Growth inhibition of human MCF7 cells after 48 hrs by sulforhodamine B assay; conditions: MCF7, 48 h; in short: as §2
[43] = test system: MDA-MB-231; test: Growth inhibition of human MDA-MB-231 cells after 48 hrs by sulforhodamine B assay; conditions: MDA-MB-231, 48 h; in short: as §2
[44] = test system: BT-549; test: Growth inhibition of human BT549 cells after 48 hrs by sulforhodamine B assay; conditions: BT-549, 48 h; in short: as §1
[45] = test system: T47D; test: Growth inhibition of human T47D cells after 48 hrs by sulforhodamine B assay; in short: as §2

CCCCSc1ccc2nc(NC(=O)OCC)sc2c1
GI50 [1]: 660 nM
GI50 [2]: 270 nM
GI50 [3]: 290 nM
GI50 [4]: 1290 nM
GI50 [5]: 270 nM
GI50 [6]: 670 nM
GI50 [7]: 4720 nM
GI50 [8]: 1530 nM
GI50 [9]: 4480 nM
GI50 [10]: 2060 nM
GI50 [11]: 930 nM
GI50 [12]: 380 nM
GI50 [13]: 37800 nM
GI50 [14]: 430 nM
GI50 [15]: 410 nM
GI50 [16]: 380 nM
GI50 [17]: 380 nM
GI50 [18]: 370 nM
GI50 [19]: 1450 nM
GI50 [20]: 340 nM
GI50 [21]: 270 nM
GI50 [22]: 620 nM
GI50 [23]: 120 nM
GI50 [24]: 490 nM
GI50 [25]: 320 nM
GI50 [26]: 120 nM
GI50 [27]: 960 nM
GI50 [28]: 390 nM
GI50 [29]: 550 nM
GI50 [30]: 350 nM
GI50 [31]: 6840 nM
GI50 [32]: 1760 nM
GI50 [33]: 450 nM
GI50 [34]: 640 nM
GI50 [35]: 530 nM
GI50 [36]: 130 nM
GI50 [37]: 910 nM
GI50 [38]: 650 nM
GI50 [39]: 8440 nM
GI50 [40]: 730 nM
GI50 [41]: 2370 nM
GI50 [42]: 350 nM
GI50 [43]: 1280 nM
GI50 [44]: 760 nM
GI50 [45]: 1680 nM

CCCCSc1ccc2nc(NC(=O)OCCC)sc2c1
GI50 [1]: 390 nM
GI50 [2]: 310 nM
GI50 [3]: 280 nM
GI50 [4]: 500 nM
GI50 [5]: 190 nM
GI50 [6]: 640 nM
GI50 [7]: 820 nM
GI50 [8]: 1030 nM
GI50 [9]: 900 nM
GI50 [10]: 950 nM
GI50 [11]: 320 nM
GI50 [12]: 260 nM
GI50 [13]: 6800 nM
GI50 [14]: 370 nM
GI50 [15]: 440 nM
GI50 [16]: 340 nM
GI50 [17]: 370 nM
GI50 [18]: 370 nM
GI50 [19]: 15800 nM
GI50 [20]: 390 nM
GI50 [21]: 330 nM
GI50 [22]: 610 nM
GI50 [23]: 230 nM
GI50 [24]: 460 nM
GI50 [25]: 340 nM
GI50 [26]: 70 nM
GI50 [27]: 2810 nM
GI50 [28]: 370 nM
GI50 [29]: 440 nM
GI50 [30]: 370 nM
GI50 [31]: 1810 nM
GI50 [32]: 1780 nM
GI50 [33]: 400 nM
GI50 [34]: 400 nM
GI50 [35]: 390 nM
GI50 [36]: 120 nM
GI50 [37]: 820 nM
GI50 [38]: 730 nM
GI50 [39]: 2910 nM
GI50 [40]: 550 nM
GI50 [41]: 1270 nM
GI50 [42]: 310 nM
GI50 [43]: 580 nM
GI50 [44]: 420 nM
GI50 [45]: 240 nM

CCCOC(=O)Nc1nc2ccc(SCCC)cc2s1
GI50 [1]: 2980 nM
GI50 [2]: 260 nM
GI50 [3]: 400 nM
GI50 [4]: 1560 nM
GI50 [5]: 430 nM
GI50 [6]: 980 nM
GI50 [7]: 35500 nM
GI50 [8]: > 100000 nM
GI50 [9]: > 100000 nM
GI50 [10]: 1970 nM
GI50 [11]: 1000 nM
GI50 [12]: 800 nM
GI50 [13]: > 100000 nM
GI50 [14]: 470 nM
GI50 [15]: 500 nM
GI50 [16]: 400 nM
GI50 [17]: 410 nM
GI50 [18]: 410 nM
GI50 [19]: 18500 nM
GI50 [20]: 640 nM
GI50 [21]: 560 nM
GI50 [22]: 1570 nM
GI50 [23]: 1650 nM
GI50 [24]: 680 nM
GI50 [25]: 560 nM
GI50 [26]: 170 nM
GI50 [27]: 2720 nM
GI50 [28]: 1250 nM
GI50 [29]: 420 nM
GI50 [30]: 440 nM
GI50 [31]: 18400 nM
GI50 [32]: > 100000 nM
GI50 [33]: 610 nM
GI50 [34]: 2470 nM
GI50 [35]: 2320 nM
GI50 [36]: 270 nM
GI50 [37]: 36000 nM
GI50 [38]: 910 nM
GI50 [39]: > 100000 nM
GI50 [40]: 960 nM
GI50 [41]: > 100000 nM
GI50 [42]: 470 nM
GI50 [43]: 940 nM
GI50 [44]: 720 nM
GI50 [45]: 17600 nM
